ChEMBL document CHEMBL1122896, “Comparative computer graphics and solution studies of the DNA interaction of substituted anthraquinones based on doxorubicin and mitoxantrone” (1985)

Key:
Mus musculus [1] = test: In vivo antileukemic activity against P-388 cells in mice and the treated /control value was determined at schedule Q01Dx01 at a dose of 2 mg/kg; type: functional
Summary of the method: (§1)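 Mice bearing P-388 leukaemia received the hydrochloride salts as a single dose on day 3 after inoculation (Q01D×01). Activity is expressed as treated/control (T/C).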

Mus musculus [2] = test: In vivo antileukemic activity against P-388 cells in mice and the treated /control value was determined at schedule Q01Dx01 at a dose of 16 mg/kg; type: functional; summary of the method: as §1
Mus musculus [3] = test: In vivo antileukemic activity against P-388 cells in mice and the treated /control value was determined at schedule Q01Dx01 at a dose of 64 mg/kg; type: functional; summary of the method: as §1
Nucleic Acid [4] = test: Concentration to give comigration of ccc PM-2 DNA with nicked PM-2 DNA under electrophoresis was evaluated.; type: nucleic-acid assay; conditions: unidentified phage
Summary of the method: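 Agarose tube gels (1%, pH 7.4 Tris-Cl/EDTA/NaCl/acetate buffer) contained drug at final 0.00–1.00 µg/mL. PM-2 ccc-DNA was loaded with drug at a 5:1 DNA phosphate:drug ratio and run at 45 V, 20–25 °C, for 3–4 h. Gels were stained with ethidium. The critical concentration is where ccc-DNA comigrates with nicked PM-2 DNA.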

Mus musculus [5] = test: In vivo antileukemic activity against P-388 cells in mice and the treated /control value was determined at schedule Q01Dx01 at a dose of 32 mg/kg; type: functional; summary of the method: as §1
Mus musculus [6] = test: In vivo antileukemic activity against P-388 cells in mice and the treated /control value was determined at schedule Q01Dx01 at a dose of 128 mg/kg; type: functional; summary of the method: as §1
HeLa [7] = test: Antiproliferative effect against HeLa cell lines at a concentration of 1 uM; type: functional, Homo sapiens
Nucleic Acid [8] = test: Compound was evaluated for DNA binding affinity; type: nucleic-acid assay; conditions: Bos taurus
Summary of the method: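 Drug solution (5 × 10^-5 M, 3 mL; three samples) was titrated with sequential aliquots of 2.5 × 10^-3 M DNA. Absorbance was read at the unbound-drug λmax after equilibration, against a buffer blank. Free and bound drug were derived from the fractional decrease in extinction. Affinity K and site number n were taken from a Scatchard plot.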

HEp-2 [9] = test: Antiproliferative effect against Hep2 cell lines at a concentration of 1 uM; type: functional, Homo sapiens
Mus musculus [10] = test: In vivo antileukemic activity against P-388 cells in mice and the treated /control value was determined at schedule Q01Dx01 at a dose of 4 mg/kg; type: functional; summary of the method: as §1
Mus musculus [11] = test: In vivo antileukemic activity against P-388 cells in mice and the treated /control value was determined at schedule Q01Dx01 at a dose of 8 mg/kg; type: functional; summary of the method: as §1
Mus musculus [12] = test: In vivo antileukemic activity against P-388 cells in mice and the treated /control value was determined at schedule Q01Dx01 at a dose of 1 mg/kg; type: functional; summary of the method: as §1
HeLa [13] = test: Antiproliferative effect against HeLa cell lines at a concentration of 10.0 uM; type: functional, Homo sapiens
HEp-2 [14] = test: Antiproliferative effect against Hep2 cell lines at a concentration of 10.0 uM; type: functional, Homo sapiens
Mus musculus [15] = test: In vivo antileukemic activity against P-388 cells in mice and the treated /control value was determined at schedule Q04Dx03 at a dose of 8 mg/kg
Mus musculus [16] = test: In vivo antileukemic activity against P-388 cells in mice and the treated /control value was determined at schedule Q04Dx03 at a dose of 16 mg/kg
Mus musculus [17] = test: In vivo antileukemic activity against P-388 cells in mice and the treated /control value was determined at schedule Q04Dx03 at a dose of 4 mg/kg

In the case of CCN(CC)CCNc1cccc2c1C(=O)c1cccc(NCCN(CC)CC)c1C2=O, the T/C (Mus musculus [1]) is reported as 98, the T/C (Mus musculus [2]) is reported as 105 and the T/C (Mus musculus [3]) is reported as 105. It also gave a Critical concentration (Nucleic Acid [4]) of 0.16 µg/mL, a T/C (Mus musculus [5]) of 100 and a T/C (Mus musculus [6]) of 92. The “No. of untreated cells” value (HeLa [7]) was 75%, the Affinity constant (Nucleic Acid [8]) was 3.97e+06 M⁻¹ and the “No. of untreated cells” value (HEp-2 [9]) was 64%. For the same compound, the T/C (Mus musculus [10]) was 107, the T/C (Mus musculus [11]) was 98 and the T/C (Mus musculus [12]) was 102.

For CCN(CC)CCNc1cccc2c1C(=O)c1ccccc1C2=O, the T/C (Mus musculus [1]) was 98, the T/C (Mus musculus [2]) was 95 and the “No. of untreated cells” value (HeLa [13]) was 96%. For the same compound, the Critical concentration (Nucleic Acid [4]) was 0.8 µg/mL, the Affinity constant (Nucleic Acid [8]) was 1.48e+06 M⁻¹ and the T/C (Mus musculus [10]) was 100. For the same compound, the T/C (Mus musculus [11]) was 100, the “No. of untreated cells” value (HEp-2 [14]) was 92% and the T/C (Mus musculus [12]) was 105.

CCN(CC)CCNc1ccc(NCCN(CC)CC)c2c1C(=O)c1ccccc1C2=O was tested, and the T/C (Mus musculus [1]) was 95, the T/C (Mus musculus [2]) was 112 and the T/C (Mus musculus [3]) was 97. It also gave a Critical concentration (Nucleic Acid [4]) of 0.16 µg/mL, a T/C (Mus musculus [5]) of 103 and a T/C (Mus musculus [6]) of 111. For the same compound, the “No. of untreated cells” value (HeLa [7]) was 98%, the Affinity constant (Nucleic Acid [8]) was 3.17e+06 M⁻¹ and the “No. of untreated cells” value (HEp-2 [9]) was 88%. It also gave a T/C (Mus musculus [10]) of 100, a T/C (Mus musculus [11]) of 107 and a T/C (Mus musculus [12]) of 117.

COc1cccc2c1C(=O)c1c(O)c3c(c(O)c1C2=O)C[C@@](O)(C(=O)CO)C[C@@H]3O[C@H]1C[C@H](N)[C@H](O)[C@H](C)O1 [DOXORUBICIN] was tested, and the “No. of untreated cells” value (HeLa [7]) was 52% and the “No. of untreated cells” value (HEp-2 [9]) was 56%.

For CCN(CC)CCNc1cccc2c1C(=O)c1c(NCCN(CC)CC)cccc1C2=O, the T/C (Mus musculus [15]) was 98, the T/C (Mus musculus [1]) was 104 and the “No. of untreated cells” value (HeLa [13]) was 64%. For the same compound, the Critical concentration (Nucleic Acid [4]) was 0.4 µg/mL, the T/C (Mus musculus [16]) was 102 and the Affinity constant (Nucleic Acid [8]) was 1.71e+06 M⁻¹. The T/C (Mus musculus [17]) was 91, the T/C (Mus musculus [10]) was 105 and the T/C (Mus musculus [11]) was 107. The “No. of untreated cells” value (HEp-2 [14]) was 84%.
